Our source for the ED50 and Activity values is ChEMBL document CHEMBL3244152, “Pivaloyl esters of N,N-dialkylated dopamine congeners. Central dopamine-receptor stimulating activity” (1978).

Test [1] deals with Rattus norvegicus. Description: Stimulation of dopamine receptor in sc dosed Sprague-Dawley rat assessed as reduction in Dopa accumulation in limbic forebrain by spectrofluorimetry. The test is classed as functional. The conditions noted are these: Limbic system, read-out: ID50 (the source's name). The method in brief: (§1)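 Pooled regions from two brains went to perchloric acid extraction, cation exchange and Dopa spectrofluorimetry. Dose giving 50% Dopa decrease came from least-squares double-reciprocal plots (1/% change vs 1/dose).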

In test [2] the test system is Rattus norvegicus. Description: Stimulation of dopamine receptor in sc dosed Sprague-Dawley rat assessed as reduction in Dopa accumulation in straitum by spectrofluorimetry. In kind it is functional. The conditions noted are these: read-out: ID50 (the source's name). The method in brief: as §1
Test [3] relates to Rattus norvegicus. Description: Effect on motor activity in reserpinized Sprague-Dawley rat assessed as stereotyped movements at 2 umolkg, sc measured every 5 mins for 2 hrs by motility meter method. The test is classed as functional, organism-based. In short, it runs like this:
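Male Sprague-Dawley rats (200–350 g) given reserpine 10 mg/kg ip 6 h before testing. Drug dissolved in saline (0.9%), neutral pH, 10 mL/kg, injected sc in the neck. Each rat then placed alone in a test cage inside a motility meter. Counts were recorded per 5-min period for 2 h, with gross behavior watched through a mirror. Means, n = 4-5.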

Test [4] concerns Rattus norvegicus. Nature of the test: Effect on motor activity in reserpinized Sprague-Dawley rat assessed as stereotyped movements at 20 umolkg, sc measured every 5 mins for 2 hrs by motility meter method. In kind it is functional, organism-based. The method in brief: (§2)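 Male Sprague-Dawley rats (200–350 g) were given reserpine 10 mg/kg ip 6 h before testing. Drug in 0.9% saline (neutral pH, 10 mL/kg) was given at 20 μmol/kg sc in the neck or 200 μmol/kg po by stomach tube. Rats were caged singly in motility meters at once, with counts recorded per 5-min period over 2 h; means n = 4-5.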

Test [5] concerns Rattus norvegicus. Description: Effect on motor activity in reserpinized Sprague-Dawley rat assessed as stereotyped movements at 200 umolkg, po measured every 5 mins for 2 hrs by motility meter method. In kind it is functional, organism-based. The method in brief: as §2
In test [6] the test system is Rattus norvegicus. Description: Stimulation of dopamine receptor in Sprague-Dawley rat assessed as reduction in Dopa accumulation in at 1 mg/kg, sc by spectrofluorimetry. On the set-up: dose 1 mg/kg. The test is classed as functional, organism-based.
The test system of test [7] is Rattus norvegicus. Nature of the test: Effect on motor activity in reserpinized Sprague-Dawley rat assessed as stereotyped movements at 20 umolkg, sc measured up to 10 mins by motility meter method. The test is classed as functional, organism-based. The method in brief:
as §2

Active and inactive are the calls of the source. No cut-off for these calls is given here.

Take `CN1CCc2cccc3c2[C@H]1Cc1ccc(O)c(O)c1-3` [APOMORPHINE]: the ED50 in test [1] and in test [2] was 0.23 µmol/kg throughout. Moreover, the result in test [3] was Active.
As for `CN(C)CCc1ccc(OC(=O)C(C)(C)C)c(OC(=O)C(C)(C)C)c1`, the ED50 in test [1] and in test [2] was above 45 µmol/kg throughout. Also, the outcome in test [4] and in test [5] was inactive.
For `CCN(CC)CCc1ccc(OC(=O)C(C)(C)C)c(OC(=O)C(C)(C)C)c1`, the ED50 in test [1] and in test [2] was above 27 µmol/kg throughout. Moreover, the outcome in test [4] and in test [5] was inactive.
In the case of `CN1CCc2cccc3c2[C@H]1Cc1ccc(OC(=O)C(C)(C)C)c(OC(=O)C(C)(C)C)c1-3`, in test [3], the outcome was Active.
For `CCCN(CCC)CCc1ccc(OC(=O)C(C)(C)C)c(OC(=O)C(C)(C)C)c1`, the ED50 in test [1] was determined as 28 µmol/kg; in test [2], 33 µmol/kg. In addition, in test [4], the outcome was Active. In test [5], the outcome was inactive.
In the case of `CCCN(CCC)CCc1ccc(O)c(O)c1`, the values for the ED50 in test [1] and in test [2] were 25 µmol/kg and 20 µmol/kg, respectively. Besides, the outcome in test [5] was inactive.
`CCCN(CCC)CCc1cccc(O)c1`: the ED50 in test [1] turned out to be 5.7 µmol/kg; in test [2], 1.8 µmol/kg. Besides, the outcome in test [4] was Active. Besides, the result in test [5] was inactive.
Taken in the same sequence, the figures for `CCCCN(CCCC)CCc1ccc(OC(=O)C(C)(C)C)c(OC(=O)C(C)(C)C)c1` were above 180 µmol/kg, above 180 µmol/kg, “inactive” and “inactive”.
Take `CC(N)Cc1ccccc1` (configuration not stated): in test [6], the outcome was inactive.
In the case of `CCCN(CCC)CCc1cccc(OC)c1`, the ED50 in test [1] and in test [2] was above 45 µmol/kg each time. Further, the result in test [4] and in test [5] was inactive.
For `CCCN(CCC)CCc1cccc(OC(=O)C(C)(C)C)c1`, the ED50 amounted to 2.7 µmol/kg in test [1] and 1.8 µmol/kg in test [2]. Further, the outcome in test [4] was Active. The outcome in test [5] and in test [7] was inactive.
